Measured values: ChEMBL document CHEMBL1143775, “Convenient one pot synthesis of some novel derivatives of thiazolo[2,3-b]dihydropyrimidinone possessing 4-methylthiophenyl moiety and evaluation of their antibacterial and antifungal activities” (2007)
Values after ≈ are worked out from the molar mass of the structure shown.

Legend:
Assay type in all cases: functional
Staphylococcus aureus [1] = experiment: Antibacterial activity against Staphylococcus aureus ATCC 25923
Outline: (§1)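 Compound-loaded discs were placed on nutrient agar inoculated separately with fresh bacterial strains. Plates were incubated at 37 °C for 24 h with separate solvent and growth controls. Zone of inhibition and MIC were measured. Ciprofloxacin was the reference drug.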

Talaromyces marneffei [2] = experiment: Antifungal activity against Penicillium marneffei by dilution method
Outline: (§2)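 Serial dilution method on Sabouraud agar (peptone, D-glucose, agar; pH 5.7) seeded with a saline spore suspension made from a loopful of each strain. Plates were dried for 1 h at incubator temperature. Test solutions in DMSO went into punched wells, with a DMSO control. Incubation was at 37 °C for 3–4 days. Zone of inhibition and MIC were read against ciclopiroxolamine as standard.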

Aspergillus fumigatus [3] = experiment: Antifungal activity against Aspergillus fumigatus NCIM 902 at 10 ug/ml; conditions: read-out: IZ; outline: as §2
Aspergillus flavus [4] = experiment: Antifungal activity against Aspergillus flavus NCIM 524 at 10 ug/ml; conditions: read-out: IZ; outline: as §2
Talaromyces marneffei [5] = experiment: Antifungal activity against Penicillium marneffei at 10 ug/ml; conditions: read-out: IZ; outline: as §2
Klebsiella pneumoniae [6] = experiment: Antibacterial activity against Klebsiella pneumoniae; outline: as §1
Candida albicans [7] = experiment: Antifungal activity against Candida albicans NCIM 3100 at 10 ug/ml; conditions: read-out: IZ; outline: as §2
Staphylococcus aureus [8] = experiment: Antibacterial activity against Staphylococcus aureus ATCC 25923 at 10 ug/ml by disk diffusion method; conditions: read-out: IZ; outline: as §1
Aspergillus fumigatus [9] = experiment: Antifungal activity against Aspergillus fumigatus NCIM 902 by dilution method; outline: as §2
Aspergillus flavus [10] = experiment: Antifungal activity against Aspergillus flavus NCIM 524 by dilution method; outline: as §2
Candida albicans [11] = experiment: Antifungal activity against Candida albicans NCIM 3100 by dilution method; outline: as §2
Pseudomonas aeruginosa [12] = experiment: Antibacterial activity against Pseudomonas aeruginosa ATCC 27853; outline: as §1
Escherichia coli [13] = experiment: Antibacterial activity against Escherichia coli ATCC 25922 at 10 ug/ml; conditions: read-out: IZ; outline: as §1
Pseudomonas aeruginosa [14] = experiment: Antibacterial activity against Pseudomonas aeruginosa ATCC 27853 at 10 ug/ml; conditions: read-out: IZ; outline: as §1
Escherichia coli [15] = experiment: Antibacterial activity against Escherichia coli ATCC 25922; outline: as §1
Klebsiella pneumoniae [16] = experiment: Antibacterial activity against Klebsiella pneumoniae at 10 ug/ml; conditions: read-out: IZ; outline: as §1

Compound | MIC (Staphylococcus aureus [1]) | MIC (Talaromyces marneffei [2]) | zone of inhibition at 10 µg/mL (Aspergillus fumigatus [3]) | zone of inhibition at 10 µg/mL (Aspergillus flavus [4]) | zone of inhibition at 10 µg/mL (Talaromyces marneffei [5]) | MIC (Klebsiella pneumoniae [6]) | zone of inhibition at 10 µg/mL (Candida albicans [7]) | zone of inhibition at 10 µg/mL (Staphylococcus aureus [8]) | MIC (Aspergillus fumigatus [9]) | MIC (Aspergillus flavus [10]) | MIC (Candida albicans [11]) | MIC (Pseudomonas aeruginosa [12]) | zone of inhibition at 10 µg/mL (Escherichia coli [13]) | zone of inhibition at 10 µg/mL (Pseudomonas aeruginosa [14]) | MIC (Escherichia coli [15]) | zone of inhibition at 10 µg/mL (Klebsiella pneumoniae [16])
CCOC(=O)C1=C(C)N=c2s/c(=C\c3ccc(F)cc3)c(=O)n2C1c1ccc(SC)cc1 (stereo unspecified) | 12.5 µg/mL (≈ 26.7 µM) | 6 µg/mL (≈ 12.8 µM) | 20 mm | 18 mm | 20 mm | 6 µg/mL (≈ 12.8 µM) | 19 mm | 18 mm | 6 µg/mL (≈ 12.8 µM) | 12.5 µg/mL (≈ 26.7 µM) | 6 µg/mL (≈ 12.8 µM) | 12.5 µg/mL (≈ 26.7 µM) | 17 mm | 10 mm | 12.5 µg/mL (≈ 26.7 µM) | 20 mm
CCOC(=O)C1=C(C)N=c2s/c(=C\c3ccc(OC)cc3)c(=O)n2C1c1ccc(SC)cc1 (stereo unspecified) | 25 µg/mL (≈ 52 µM) | 12.5 µg/mL (≈ 26 µM) | 21 mm | 17 mm | 12 mm | 6 µg/mL (≈ 12.5 µM) | 20 mm | 12 mm | 6 µg/mL (≈ 12.5 µM) | 12.5 µg/mL (≈ 26 µM) | 6 µg/mL (≈ 12.5 µM) | 6 µg/mL (≈ 12.5 µM) | 10 mm | 24 mm | 25 µg/mL (≈ 52 µM) | 21 mm
CCOC(=O)C1=C(C)N=c2s/c(=C\c3ccc(SC)cc3)c(=O)n2C1c1ccc(SC)cc1 (stereo unspecified) | 25 µg/mL (≈ 50.3 µM) | 12.5 µg/mL (≈ 25.2 µM) | 12 mm | 10 mm | 12 mm | 12.5 µg/mL (≈ 25.2 µM) | 10 mm | 10 mm | 12.5 µg/mL (≈ 25.2 µM) | 25 µg/mL (≈ 50.3 µM) | 12.5 µg/mL (≈ 25.2 µM) | 12.5 µg/mL (≈ 25.2 µM) | 12 mm | 13 mm | 25 µg/mL (≈ 50.3 µM) | 12 mm
CCOC(=O)C1=C(C)N=c2s/c(=C\c3ccc(O)c(OC)c3)c(=O)n2C1c1ccc(SC)cc1 (stereo unspecified) | 12.5 µg/mL (≈ 25.2 µM) | 6 µg/mL (≈ 12.1 µM) | 21 mm | 11 mm | 19 mm | 12.5 µg/mL (≈ 25.2 µM) | 10 mm | 20 mm | 6 µg/mL (≈ 12.1 µM) | 25 µg/mL (≈ 50.3 µM) | 12.5 µg/mL (≈ 25.2 µM) | 6 µg/mL (≈ 12.1 µM) | 18 mm | 23 mm | 12.5 µg/mL (≈ 25.2 µM) | 18 mm
CCOC(=O)C1=C(C)N=c2s/c(=C\c3ccc(Cl)cc3Cl)c(=O)n2C1c1ccc(SC)cc1 (stereo unspecified) | 12.5 µg/mL (≈ 24.1 µM) | 12.5 µg/mL (≈ 24.1 µM) | 11 mm | 10 mm | 10 mm | 12.5 µg/mL (≈ 24.1 µM) | 12 mm | 18 mm | 12.5 µg/mL (≈ 24.1 µM) | 25 µg/mL (≈ 48.1 µM) | 12.5 µg/mL (≈ 24.1 µM) | 12.5 µg/mL (≈ 24.1 µM) | 11 mm | 13 mm | 25 µg/mL (≈ 48.1 µM) | 10 mm
CCOC(=O)C1=C(C)N=c2s/c(=C\c3ccc(-c4ccc(Cl)cc4Cl)o3)c(=O)n2C1c1ccc(SC)cc1 (stereo unspecified) | 12.5 µg/mL (≈ 21.3 µM) | 6 µg/mL (≈ 10.2 µM) | 10 mm | 18 mm | 18 mm | 6 µg/mL (≈ 10.2 µM) | 20 mm | 19 mm | 12.5 µg/mL (≈ 21.3 µM) | 12.5 µg/mL (≈ 21.3 µM) | 6 µg/mL (≈ 10.2 µM) | 6 µg/mL (≈ 10.2 µM) | 11 mm | 23 mm | 25 µg/mL (≈ 42.7 µM) | 20 mm
CCOC(=O)C1=C(C)N=c2s/c(=C\c3ccc4c(c3)OCO4)c(=O)n2C1c1ccc(SC)cc1 (stereo unspecified) | 25 µg/mL (≈ 50.5 µM) | 12.5 µg/mL (≈ 25.3 µM) | 12 mm | 12 mm | 10 mm | 12.5 µg/mL (≈ 25.3 µM) | 11 mm | 10 mm | 12.5 µg/mL (≈ 25.3 µM) | 25 µg/mL (≈ 50.5 µM) | 12.5 µg/mL (≈ 25.3 µM) | 12.5 µg/mL (≈ 25.3 µM) | 10 mm | 10 mm | 25 µg/mL (≈ 50.5 µM) | 10 mm
O=C(O)c1cn(C2CC2)c2cc(N3CCNCC3)c(F)cc2c1=O [CIPROFLOXACIN] | 12.5 µg/mL (≈ 37.7 µM) | – | – | – | – | 6 µg/mL (≈ 18.1 µM) | – | 19 mm | – | – | – | 6 µg/mL (≈ 18.1 µM) | 18 mm | 25 mm | 12.5 µg/mL (≈ 37.7 µM) | 20 mm
CCOC(=O)C1=C(C)N=c2s/c(=C\c3ccc(-c4ccc([N+](=O)[O-])cc4)o3)c(=O)n2C1c1ccc(SC)cc1 (stereo unspecified) | 25 µg/mL (≈ 44.5 µM) | 12.5 µg/mL (≈ 22.3 µM) | 17 mm | 12 mm | 11 mm | 12.5 µg/mL (≈ 22.3 µM) | 12 mm | 10 mm | 12.5 µg/mL (≈ 22.3 µM) | 25 µg/mL (≈ 44.5 µM) | 12.5 µg/mL (≈ 22.3 µM) | 12.5 µg/mL (≈ 22.3 µM) | 12 mm | 13 mm | 25 µg/mL (≈ 44.5 µM) | 11 mm
CCOC(=O)C1=C(C)N=c2s/c(=C\c3ccc(-c4ccc(Br)cc4)o3)c(=O)n2C1c1ccc(SC)cc1 (stereo unspecified) | 12.5 µg/mL (≈ 21 µM) | 6 µg/mL (≈ 10.1 µM) | 12 mm | 18 mm | 20 mm | 6 µg/mL (≈ 10.1 µM) | 19 mm | 18 mm | 12.5 µg/mL (≈ 21 µM) | 12.5 µg/mL (≈ 21 µM) | 6 µg/mL (≈ 10.1 µM) | 6 µg/mL (≈ 10.1 µM) | 18 mm | 23 mm | 12.5 µg/mL (≈ 21 µM) | 20 mm
CCOC(=O)C1=C(C)N=c2s/c(=C\c3ccc(O)cc3)c(=O)n2C1c1ccc(SC)cc1 (stereo unspecified) | 25 µg/mL (≈ 53.6 µM) | 12.5 µg/mL (≈ 26.8 µM) | 10 mm | 10 mm | 12 mm | 12.5 µg/mL (≈ 26.8 µM) | 10 mm | 12 mm | 12.5 µg/mL (≈ 26.8 µM) | 25 µg/mL (≈ 53.6 µM) | 12.5 µg/mL (≈ 26.8 µM) | 12.5 µg/mL (≈ 26.8 µM) | 12 mm | 15 mm | 25 µg/mL (≈ 53.6 µM) | 12 mm
CCOC(=O)C1=C(C)N=c2s/c(=C\c3ccc(F)c(Oc4ccccc4)c3)c(=O)n2C1c1ccc(SC)cc1 (stereo unspecified) | 12.5 µg/mL (≈ 22.3 µM) | 6 µg/mL (≈ 10.7 µM) | 12 mm | 18 mm | 19 mm | 12.5 µg/mL (≈ 22.3 µM) | 20 mm | 19 mm | 12.5 µg/mL (≈ 22.3 µM) | 12.5 µg/mL (≈ 22.3 µM) | 6 µg/mL (≈ 10.7 µM) | 12.5 µg/mL (≈ 22.3 µM) | 10 mm | 12 mm | 25 µg/mL (≈ 44.6 µM) | 12 mm
CCOC(=O)C1=C(C)N=c2s/c(=C\c3ccc(-c4ccc(Cl)cc4)o3)c(=O)n2C1c1ccc(SC)cc1 (stereo unspecified) | 25 µg/mL (≈ 45.4 µM) | 12.5 µg/mL (≈ 22.7 µM) | 10 mm | 17 mm | 11 mm | 12.5 µg/mL (≈ 22.7 µM) | 19 mm | 12 mm | 12.5 µg/mL (≈ 22.7 µM) | 12.5 µg/mL (≈ 22.7 µM) | 6 µg/mL (≈ 10.9 µM) | 12.5 µg/mL (≈ 22.7 µM) | 10 mm | 10 mm | 25 µg/mL (≈ 45.4 µM) | 12 mm
CCOC(=O)C1=C(C)N=c2s/c(=C\c3ccc(Cl)cc3)c(=O)n2C1c1ccc(SC)cc1 (stereo unspecified) | 25 µg/mL (≈ 51.5 µM) | 12.5 µg/mL (≈ 25.8 µM) | 11 mm | 12 mm | 10 mm | 12.5 µg/mL (≈ 25.8 µM) | 11 mm | 10 mm | 12.5 µg/mL (≈ 25.8 µM) | 25 µg/mL (≈ 51.5 µM) | 12.5 µg/mL (≈ 25.8 µM) | 12.5 µg/mL (≈ 25.8 µM) | 10 mm | 12 mm | 25 µg/mL (≈ 51.5 µM) | 10 mm
